Source: ChEMBL document CHEMBL1126036, “Quinolone antibacterial agents. Synthesis and structure-activity relationships of a series of amino acid prodrugs of racemic and chiral 7-(3-amino-1-pyrrolidinyl)quinolones. Highly soluble quinolone prodrugs with in vivo pseudomonas activity” (J Med Chem, 1992)
Values after ≈ are worked out from the molar mass of the structure shown.

Columns and labels:
Streptococcus pneumoniae [1] = assay: In vitro antibacterial activity against gram positive Streptococcus pneumoniae SV-1.; type: functional
Mus musculus [2] = assay: In vivo potency against acute systemic infection in mouse caused by Streptococcus pyogenes C-203 on subcutaneous injection; type: functional; conditions: sc, read-out: PD50
Summary of the method: (§1)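 Acute systemic mouse infection. A single subcutaneous dose was injected at the time of challenge. Potency is reported as the median protective dose (PD50, mg/kg), determined by earlier published methods.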

Staphylococcus aureus [3] = assay: In vitro antibacterial activity against gram positive Staphylococcus aureus UC76.; type: functional
Mus musculus [4] = assay: In vivo potency against acute systemic infection in mouse caused by Streptococcus pyogenes C-203 on oral administration by gavage; type: functional; conditions: read-out: PD50
Summary of the method: (§2)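 Acute systemic mouse infection. A single oral dose was given by gavage at the time of challenge. Potency is reported as the median protective dose (PD50, mg/kg), determined by earlier published methods.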

Escherichia coli [5] = assay: In vivo potency against acute systemic infection in mouse caused by Escherichia coli Vogel on oral administration by gavage.; type: functional; conditions: read-out: PD50; summary of the method: as §2
Pseudomonas aeruginosa = assay: In vitro antibacterial activity against gram negative Pseudomonas aeruginosa UI-18.; type: functional
[6] = Aqueous solubility; type: physicochemical; conditions: read-out: S
Summary of the method: (§3)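 Solubility was measured either from HPLC peak areas at equilibrium or by a conventional weight-per-volume method. All solutions were held for 24 h before measurement.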

Enterococcus faecalis = assay: In vitro antibacterial activity against gram positive Enterococcus faecalis MGH-2.; type: functional
Streptococcus pyogenes = assay: In vitro antibacterial activity against gram positive Streptococcus pyogenes C-203.; type: functional
Mus musculus [7] = assay: In vivo potency against acute systemic infection in mouse caused by Pseudomonas aeruginosa UI-18 on oral administration by gavage.; type: functional; conditions: read-out: PD50; summary of the method: as §2
Streptococcus pneumoniae [8] = assay: In vivo potency against acute systemic infection in mouse caused by Streptococcus pneumoniae SV-1 on subcutaneous injection.; type: functional; conditions: sc, read-out: PD50; summary of the method: as §1
[9] = target: DNA gyrase (Escherichia coli) (UniProt P0AES6+P0AES4); assay: In vitro concentration inhibiting DNA gyrase induced cleavage in Escherichia coli H560.; type: functional
Summary of the method: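 DNA gyrase test run as described in earlier work. The value is the drug concentration (µg/mL) needed to cause DNA cleavage.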

Klebsiella pneumoniae [10] = assay: In vitro antibacterial activity against gram negative Klebsiella pneumoniae. MGH-2; type: functional
Streptococcus pneumoniae [11] = assay: In vivo potency against acute systemic infection in mouse caused by Streptococcus pneumoniae SV-1 on oral administration by gavage.; type: functional; conditions: read-out: PD50; summary of the method: as §2
Providencia rettgeri = assay: In vitro antibacterial activity against gram negative Providencia rettgeri M-1771.; type: functional
Escherichia coli [12] = assay: In vitro antibacterial activity against gram negative Escherichia coli Vogel.; type: functional
Enterobacter cloacae = assay: In vitro antibacterial activity against gram negative Enterobacter cloacae MA 2646.; type: functional
Mus musculus [13] = assay: In vivo potency against acute systemic infection in mouse caused by Pseudomonas aeruginosa. UI-18. on subcutaneous injection.; type: functional; conditions: sc, read-out: PD50; summary of the method: as §1
[14] = Solubility (in 0.1 N HCl); type: physicochemical; conditions: read-out: S; summary of the method: as §3
Escherichia coli [15] = assay: In vivo potency against acute systemic infection in mouse caused by Escherichia coli vogel on subcutaneous injection.; type: functional; conditions: sc, read-out: PD50; summary of the method: as §1
[16] = Solubility (at pH 4); type: physicochemical; conditions: buffer; for solubility: read-out: S; summary of the method: as §3
Staphylococcus aureus [17] = assay: In vitro antibacterial activity against gram positive Staphylococcus aureus H-228.; type: functional
Klebsiella pneumoniae [18] = assay: In vitro antibacterial activity against gram negative Klebsiella pneumoniae MGH-2.; type: functional
[19] = Solubility (at pH 7.4); type: physicochemical; conditions: buffer, read-out: S; summary of the method: as §3

Compound | MIC (Streptococcus pneumoniae [1]) [µg/mL] | ED50 (Mus musculus [2]) [mg/kg] | MIC (Staphylococcus aureus [3]) [µg/mL] | ED50 (Mus musculus [4]) [mg/kg] | ED50 (Escherichia coli [5]) [mg/kg] | MIC (Pseudomonas aeruginosa) [µg/mL] | solubility ([6]; water (aqueous)) [µg/mL] | MIC (Enterococcus faecalis) [µg/mL] | MIC (Streptococcus pyogenes) [µg/mL] | ED50 (Mus musculus [7]) [mg/kg] | ED50 (Streptococcus pneumoniae [8]) [mg/kg] | Cleavage [9] [µg/mL] | ED50 (Streptococcus pneumoniae [11]) [mg/kg] | MIC (Providencia rettgeri) [µg/mL] | MIC (Escherichia coli [12]) [µg/mL] | MIC (Enterobacter cloacae) [µg/mL] | solubility [14] [µg/mL] | ED50 (Escherichia coli [15]) [mg/kg] | solubility [16] [µg/mL] | MIC (Staphylococcus aureus [17]) [µg/mL] | other results
C[C@H](N)C(=O)NC1CCN(c2nc3c(cc2F)c(=O)c(C(=O)O)cn3C2CC2)C1.Cl.O (stereo partly specified) | 0.8 | 7 | 0.8 | 15 | 1 | 3.1 | > 300000 | 1.6 | 0.4 | 7 | 10 | 0.75 | 28 | 1.6 | 0.4 | 0.2 | > 350000 | 0.6 | > 350000 | 3.1 | solubility ([6]; pH 7.4 phosphate buffer): 80 µg/mL; MIC (Klebsiella pneumoniae [10]): 0.8 µg/mL; ED50 (Mus musculus [13]): 5 mg/kg
Cl.NC1CCN(c2c(F)cc3c(=O)c(C(=O)O)cn(C4CC4)c3c2F)C1 (stereo unspecified) | 0.05 | 2 | 0.006 | 7 | 1 | 0.05 | 15000 | 0.05 | 0.05 | 7 | 6 | 0.1 | 15 | 0.05 | 0.013 | 0.025 | 3000 | 0.2 | 2400 | 0.025 | MIC (Klebsiella pneumoniae [18]): 0.025 µg/mL; solubility [19]: 80 µg/mL; ED50 (Mus musculus [13]): 3 mg/kg
Nc1c(F)c(N2CCC(N)C2)c(F)c2c1c(=O)c(C(=O)O)cn2C1CC1 (stereo unspecified) | 0.006 (≈ 0.0165 µM) | 6 | 0.006 (≈ 0.0165 µM) | 24 | 2 | 0.05 (≈ 0.137 µM) | 2400 (≈ 6590 µM) | 0.025 (≈ 0.0686 µM) | 0.025 (≈ 0.0686 µM) | 16 | 9 | 0.25 | 20 | 0.025 (≈ 0.0686 µM) | 0.006 (≈ 0.0165 µM) | 0.006 (≈ 0.0165 µM) | 100 (≈ 274 µM) | 0.4 | 3200 (≈ 8780 µM) | 0.013 (≈ 0.0357 µM) | MIC (Klebsiella pneumoniae [18]): 0.006 µg/mL (≈ 0.0165 µM); solubility [19]: 80 µg/mL (≈ 220 µM); ED50 (Mus musculus [13]): 4 mg/kg
N[C@@H]1CCN(c2nc3c(cc2F)c(=O)c(C(=O)O)cn3C2CC2)C1 | 0.1 (≈ 0.301 µM) |  | 0.05 (≈ 0.15 µM) |  | 0.5 | 0.4 (≈ 1.2 µM) |  | 0.2 (≈ 0.602 µM) | 0.2 (≈ 0.602 µM) |  | 34 | 0.5 | 45 | 0.05 (≈ 0.15 µM) | 0.013 (≈ 0.0391 µM) | 0.025 (≈ 0.0752 µM) |  | 0.4 |  | 0.2 (≈ 0.602 µM) | MIC (Klebsiella pneumoniae [10]): 0.025 µg/mL (≈ 0.0752 µM)
C[C@H](N)C(=O)NC1CCN(c2c(F)cc3c(=O)c(C(=O)O)cn(C4CC4)c3c2F)C1.Cl.O (stereo partly specified) | 0.1 | 4 | 0.05 | 12 | 2 | 0.4 | 31000 | 0.4 | 0.1 | 13 | 9 | 1 | 13 | 0.2 | 0.2 | 0.2 | 7200 | 0.3 | 25000 | 0.2 | MIC (Klebsiella pneumoniae [18]): 0.2 µg/mL; solubility [19]: 90 µg/mL; ED50 (Mus musculus [13]): 2 mg/kg
NC(=O)CC[C@H](N)C(=O)NC1CCN(c2nc3c(cc2F)c(=O)c(C(=O)O)cn3C2CC2)C1 (stereo partly specified) | 12.5 (≈ 27.1 µM) |  | 0.8 (≈ 1.74 µM) |  | 4.8 | > 25 | 6100 (≈ 13200 µM) | 6.3 (≈ 13.7 µM) | 12.5 (≈ 27.1 µM) |  |  | 5 |  | 25 (≈ 54.3 µM) | 6.3 (≈ 13.7 µM) | 6.3 (≈ 13.7 µM) | 1400 (≈ 3040 µM) | 0.4 | 3100 (≈ 6730 µM) | 3.1 (≈ 6.73 µM) | solubility ([6]; pH 7.4 phosphate buffer): 50 µg/mL (≈ 109 µM); MIC (Klebsiella pneumoniae [10]): 12.5 µg/mL (≈ 27.1 µM)
NC1CCN(c2nc3c(cc2F)c(=O)c(C(=O)O)cn3-c2ccc(F)cc2F)C1 (stereo unspecified) [TOSUFLOXACIN] | 0.025 (≈ 0.0618 µM) | 3 | 0.025 (≈ 0.0618 µM) | 5 | 1 | 0.4 (≈ 0.989 µM) | 650 (≈ 1610 µM) | 0.1 (≈ 0.247 µM) | 0.05 (≈ 0.124 µM) | 6 | 3 |  | 14 | 0.1 (≈ 0.247 µM) | 0.013 (≈ 0.0322 µM) | 0.025 (≈ 0.0618 µM) | 400 (≈ 989 µM) | 0.3 |  | 0.05 (≈ 0.124 µM) | MIC (Klebsiella pneumoniae [18]): 0.05 µg/mL (≈ 0.124 µM); solubility [19]: 100 µg/mL (≈ 247 µM); ED50 (Mus musculus [13]): 4 mg/kg; S [16]: 0.55 mg/mL
N[C@H]1CCN(c2nc3c(cc2F)c(=O)c(C(=O)O)cn3C2CC2)C1 | 0.05 (≈ 0.15 µM) | 9 | 0.013 (≈ 0.0391 µM) | 19 | 0.8 | 0.1 (≈ 0.301 µM) |  | 0.1 (≈ 0.301 µM) | 0.05 (≈ 0.15 µM) | 4 | 14 | 0.25 | 19 | 0.025 (≈ 0.0752 µM) | 0.006 (≈ 0.0181 µM) | 0.013 (≈ 0.0391 µM) |  | 0.4 |  | 0.05 (≈ 0.15 µM) | MIC (Klebsiella pneumoniae [10]): 0.013 µg/mL (≈ 0.0391 µM); ED50 (Mus musculus [13]): 2 mg/kg
C[C@H](N)C(=O)N[C@H]1CCN(c2c(F)c(N)c3c(=O)c(C(=O)O)cn(C4CC4)c3c2F)C1.Cl.O | 0.05 | 23 | 0.025 | 6.3 | 5 | 1.6 | 18000 | 0.2 | 0.05 | 9.6 | 13 | 2.5 | 17 | 0.4 | 0.05 | 0.05 | 2800 | 2.5 | 58000 | 0.1 | MIC (Klebsiella pneumoniae [18]): 0.2 µg/mL; solubility [19]: 40 µg/mL; ED50 (Mus musculus [13]): 4 mg/kg
Cl.NC1CCN(c2cc3c(cc2F)c(=O)c(C(=O)O)cn3C2CC2)C1.O (stereo unspecified) | 0.1 | 11 | 0.025 | 97 | 3 | 0.1 |  | 0.1 | 0.1 | 49 | 4 | 0.1 | 43 | 0.1 | 0.025 | 0.025 |  | 0.5 |  | 0.2 | MIC (Klebsiella pneumoniae [18]): 0.05 µg/mL; ED50 (Mus musculus [13]): 5 mg/kg
C[C@H](N)C(=O)N[C@H]1CCN(c2nc3c(cc2F)c(=O)c(C(=O)O)cn3C2CC2)C1.Cl.O | 0.8 | 10 | 0.8 | 22 | 1.3 | 3.1 | > 350000 | 1.6 | 0.8 | 3 | 12 | 5 | 25 | 3.1 | 0.8 | 0.8 | > 350000 | 0.4 | > 350000 | 3.1 | solubility ([6]; pH 7.4 phosphate buffer): 20 µg/mL; MIC (Klebsiella pneumoniae [10]): 1.6 µg/mL; ED50 (Mus musculus [13]): 2 mg/kg
C[C@H](N)C(=O)N[C@@H]1CCN(c2c(F)c(N)c3c(=O)c(C(=O)O)cn(C4CC4)c3c2F)C1.Cl.O | 0.2 | 6.3 | 0.025 | 20 | 2.2 | 3.1 | 21000 | 0.4 | 0.2 |  | 7.7 | 5 | 18 | 1.6 | 0.4 | 0.8 | 3200 | 0.5 | 71000 | 0.4 | MIC (Klebsiella pneumoniae [18]): 0.8 µg/mL; solubility [19]: 40 µg/mL
C[C@@H](N)C(=O)NC1CCN(c2nc3c(cc2F)c(=O)c(C(=O)O)cn3C2CC2)C1.Cl.O (stereo partly specified) | 0.25 |  | 0.05 |  | 22.5 | 1.6 | > 250000 | 0.2 | 0.013 |  | 3 | 2.5 | > 100 | 1.6 | 0.8 | 0.8 | 189000 | 5.1 | 262000 | 0.4 | solubility ([6]; pH 7.4 phosphate buffer): 60 µg/mL; MIC (Klebsiella pneumoniae [10]): 0.8 µg/mL
C[C@H](N)C(=O)NC1CCN(c2cc3c(cc2F)c(=O)c(C(=O)O)cn3C2CC2)C1.Cl.O (stereo partly specified) | 0.4 | 5 | 0.4 | > 100 | 5 | 1.6 | > 100000 | 1.6 | 0.4 |  | 13 | 1 | > 100 | 1.6 | 0.4 | 0.8 | > 100000 | 0.5 | > 100000 | 3.1 | MIC (Klebsiella pneumoniae [18]): 0.8 µg/mL; solubility [19]: 270 µg/mL
